Experimental data: ChEMBL document CHEMBL4834399, “Pharmacokinetics of Eleven Kratom Alkaloids Following an Oral Dose of Either Traditional or Commercial Kratom Products in Rats” (J Nat Prod, 2021)

Legend:
[1] = AUC(0 to 24 hrs) in Sprague-Dawley rat plasma at <0.1 mg/kg, po administered as OPMS liquid formulation measured for 24 hrs by UPLC-MS/MS analysis; type: ADME, organism-based; design: route oral, time 24 hrs, dose <0.1
[2] = Cmax in Sprague-Dawley rat plasma at <0.1 mg/kg, po administered as OPMS liquid formulation measured for 24 hrs by UPLC-MS/MS analysis; type: ADME, organism-based; design: route oral, time 24 hrs, dose <0.1
Outline: (§1)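 Jugular-cannulated male SD rats (225 ± 25 g, n = 4) were fasted 12–16 h and given one oral gavage of LKT (366 mg/kg) or OPMS liquid (0.8 mL/kg) in water at 4 mL/kg, with dosing normalized to MTG human equivalent dose. Plasma was sampled from predose to 24 h and measured by UPLC–MS/MS (LLOQ 1 ng/mL). Cmax and Tmax were read from the observed data; Cmax/dose was also reported. Mean ± SEM.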

[3] = Tmax in Sprague-Dawley rat plasma at <0.1 mg/kg, po administered as OPMS liquid formulation measured for 24 hrs by UPLC-MS/MS analysis; type: ADME, organism-based; outline: as §1
[4] = AUC(0 to 24 hrs) in Sprague-Dawley rat plasma at <0.1 mg/kg, po administered as LKT formulation measured for 24 hrs by UPLC-MS/MS analysis; type: ADME, organism-based; design: route oral, time 24 hrs, dose <0.1
[5] = Cmax in Sprague-Dawley rat plasma at <0.1 mg/kg, po administered as LKT formulation measured for 24 hrs by UPLC-MS/MS analysis; type: ADME, organism-based; design: route oral, time 24 hrs, dose <0.1; outline: as §1
[6] = Tmax in Sprague-Dawley rat plasma at <0.1 mg/kg, po administered as LKT formulation measured for 24 hrs by UPLC-MS/MS analysis; type: ADME, organism-based; outline: as §1
[7] = Stability of the compound in rat plasma assessed as drug recovery; type: ADME, cell-free
[8] = Stability of the compound in water-methanol mixture (1:1) assessed as drug recovery; type: physicochemical; conditions: buffer
[9] = AUC(0 to 24 hrs) in Sprague-Dawley rat plasma at 5.73 mg/kg, po administered as LKT formulation measured for 24 hrs by UPLC-MS/MS analysis; type: ADME, organism-based; design: route oral, time 24 hrs, dose 5.73 mg/kg
[10] = Tmax in Sprague-Dawley rat plasma at 9.6 mg/kg, po administered as OPMS liquid formulation measured for 24 hrs by UPLC-MS/MS analysis; type: ADME, organism-based; outline: as §1
[11] = Cmax in Sprague-Dawley rat plasma at 9.6 mg/kg, po administered as OPMS liquid formulation measured for 24 hrs by UPLC-MS/MS analysis; type: ADME, organism-based; design: route oral, dose 9.6 mg/kg, time 24 hrs; outline: as §1
[12] = AUC(0 to 24 hrs) in Sprague-Dawley rat plasma at 9.6 mg/kg, po administered as OPMS liquid formulation measured for 24 hrs by UPLC-MS/MS analysis; type: ADME, organism-based; design: route oral, time 24 hrs, dose 9.6 mg/kg
[13] = Dose normalized AUC(0 to 24 hrs) in Sprague-Dawley rat plasma at 9.6 mg/kg, po administered as OPMS liquid formulation measured for 24 hrs by UPLC-MS/MS analysis; type: ADME, organism-based; conditions: in vivo
[14] = Dose normalized Cmax in Sprague-Dawley rat plasma at 9.6 mg/kg, po administered as OPMS liquid formulation measured for 24 hrs by UPLC-MS/MS analysis; type: ADME, organism-based; conditions: in vivo; outline: as §1
[15] = Tmax in Sprague-Dawley rat plasma at 5.73 mg/kg, po administered as LKT formulation measured for 24 hrs by UPLC-MS/MS analysis; type: ADME, organism-based; outline: as §1
[16] = Cmax in Sprague-Dawley rat plasma at 5.73 mg/kg, po administered as LKT formulation measured for 24 hrs by UPLC-MS/MS analysis; type: ADME, organism-based; design: route oral, dose 5.73 mg/kg, time 24 hrs; outline: as §1
[17] = Dose normalized Cmax in Sprague-Dawley rat plasma at 5.73 mg/kg, po administered as LKT formulation measured for 24 hrs by UPLC-MS/MS analysis; type: ADME, organism-based; conditions: in vivo; outline: as §1
[18] = Dose normalized AUC(0 to 24 hrs) in Sprague-Dawley rat plasma at 5.73 mg/kg, po administered as LKT formulation measured for 24 hrs by UPLC-MS/MS analysis; type: ADME, organism-based; conditions: in vivo
Cytochrome P450 2D6 = Cytochrome P450 2D6 (Homo sapiens, UniProt P10635); assay: Inhibition of CYP2D6 in human liver microsomes assessed as inhibition of dextromethorphan O-demethylation using dextromethorphan as substrate preincubated for 5 mins followed by NADPH addition by UPLC-MS/MS analysis; type: ADME
Sequence of Cytochrome P450 2D6 (P10635 whole entry): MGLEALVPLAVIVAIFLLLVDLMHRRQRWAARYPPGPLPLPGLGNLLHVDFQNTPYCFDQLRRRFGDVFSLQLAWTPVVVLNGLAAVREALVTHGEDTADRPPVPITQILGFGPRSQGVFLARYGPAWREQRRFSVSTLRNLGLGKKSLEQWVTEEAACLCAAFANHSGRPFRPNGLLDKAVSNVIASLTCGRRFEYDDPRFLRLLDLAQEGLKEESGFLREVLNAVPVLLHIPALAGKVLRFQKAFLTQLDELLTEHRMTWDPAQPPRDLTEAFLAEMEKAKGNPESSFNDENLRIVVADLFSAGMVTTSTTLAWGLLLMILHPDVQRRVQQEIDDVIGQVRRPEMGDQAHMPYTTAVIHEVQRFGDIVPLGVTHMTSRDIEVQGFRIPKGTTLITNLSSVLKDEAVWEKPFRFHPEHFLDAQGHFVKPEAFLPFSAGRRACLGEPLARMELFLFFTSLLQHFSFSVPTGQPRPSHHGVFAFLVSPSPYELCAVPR

[19] = Dose normalized Cmax in rat plasma at 20 mg/kg, po administered as LKT formulation; type: ADME, organism-based; conditions: in vivo
[20] = Dose normalized AUC in rat plasma at 20 mg/kg, po administered as LKT formulation; type: ADME, organism-based; conditions: in vivo
[21] = rat, in vivo, po, 5.73 mg/kg, 24 h
[22] = rat, in vivo, po, 9.6 mg/kg, 24 h
[23] = Tmax in Sprague-Dawley rat plasma at 1.1 mg/kg, po administered as LKT formulation measured for 24 hrs by UPLC-MS/MS analysis; type: ADME, organism-based; outline: as §1
[24] = Cmax in Sprague-Dawley rat plasma at 1.1 mg/kg, po administered as LKT formulation measured for 24 hrs by UPLC-MS/MS analysis; type: ADME, organism-based; design: route oral, dose 1.1 mg/kg, time 24 hrs; outline: as §1
[25] = Tmax in Sprague-Dawley rat plasma at 1.77 mg/kg, po administered as OPMS liquid formulation measured for 24 hrs by UPLC-MS/MS analysis; type: ADME, organism-based; outline: as §1
[26] = Cmax in Sprague-Dawley rat plasma at 1.77 mg/kg, po administered as OPMS liquid formulation measured for 24 hrs by UPLC-MS/MS analysis; type: ADME, organism-based; design: route oral, time 24 hrs, dose 1.77 mg/kg; outline: as §1
[27] = Plasma concentration in Sprague-Dawley rat at 1.1 mg/kg, po administered as LKT formulation measured within 1 hrs by UPLC-MS/MS analysis; type: ADME, organism-based; outline: as §1
[28] = Plasma concentration in Sprague-Dawley rat at 1.77 mg/kg, po administered as OPMS liquid formulation measured within 1 hrs by UPLC-MS/MS analysis; type: ADME, organism-based; outline: as §1
[29] = Tmax in Sprague-Dawley rat plasma at 2.03 mg/kg, po administered as LKT formulation measured for 24 hrs by UPLC-MS/MS analysis; type: ADME, organism-based; outline: as §1
[30] = Cmax in Sprague-Dawley rat plasma at 2.03 mg/kg, po administered as LKT formulation measured for 24 hrs by UPLC-MS/MS analysis; type: ADME, organism-based; design: route oral, dose 2.03 mg/kg, time 24 hrs; outline: as §1
[31] = AUC(0 to 24 hrs) in Sprague-Dawley rat plasma at 2.03 mg/kg, po administered as LKT formulation measured for 24 hrs by UPLC-MS/MS analysis; type: ADME, organism-based; design: route oral, time 24 hrs, dose 2.03 mg/kg
[32] = Dose normalized Cmax in Sprague-Dawley rat plasma at 2.03 mg/kg, po administered as LKT formulation measured for 24 hrs by UPLC-MS/MS analysis; type: ADME, organism-based; conditions: in vivo; outline: as §1
[33] = Dose normalized AUC(0 to 24 hrs) in Sprague-Dawley rat plasma at 2.03 mg/kg, po administered as LKT formulation measured for 24 hrs by UPLC-MS/MS analysis; type: ADME, organism-based; conditions: in vivo
[34] = Tmax in Sprague-Dawley rat plasma at 2.24 mg/kg, po administered as OPMS liquid formulation measured for 24 hrs by UPLC-MS/MS analysis; type: ADME, organism-based; outline: as §1
[35] = Cmax in Sprague-Dawley rat plasma at 2.24 mg/kg, po administered as OPMS liquid formulation measured for 24 hrs by UPLC-MS/MS analysis; type: ADME, organism-based; design: route oral, dose 2.24 mg/kg, time 24 hrs; outline: as §1
[36] = AUC(0 to 24 hrs) in Sprague-Dawley rat plasma at 2.24 mg/kg, po administered as OPMS liquid formulation measured for 24 hrs by UPLC-MS/MS analysis; type: ADME, organism-based; design: route oral, time 24 hrs, dose 2.24 mg/kg
[37] = Dose normalized Cmax in Sprague-Dawley rat plasma at 2.24 mg/kg, po administered as OPMS liquid formulation measured for 24 hrs by UPLC-MS/MS analysis; type: ADME, organism-based; conditions: in vivo; outline: as §1
[38] = Dose normalized AUC(0 to 24 hrs) in Sprague-Dawley rat plasma at 2.24 mg/kg, po administered as OPMS liquid formulation measured for 24 hrs by UPLC-MS/MS analysis; type: ADME, organism-based; conditions: in vivo
[39] = Tmax in Sprague-Dawley rat plasma at 0.79 mg/kg, po administered as LKT formulation measured for 24 hrs by UPLC-MS/MS analysis; type: ADME, organism-based; outline: as §1
[40] = Cmax in Sprague-Dawley rat plasma at 0.79 mg/kg, po administered as LKT formulation measured for 24 hrs by UPLC-MS/MS analysis; type: ADME, organism-based; design: route oral, time 24 hrs, dose 0.79 mg/kg; outline: as §1
[41] = Tmax in Sprague-Dawley rat plasma at 1.23 mg/kg, po administered as OPMS liquid formulation measured for 24 hrs by UPLC-MS/MS analysis; type: ADME, organism-based; outline: as §1
[42] = Cmax in Sprague-Dawley rat plasma at 1.23 mg/kg, po administered as OPMS liquid formulation measured for 24 hrs by UPLC-MS/MS analysis; type: ADME, organism-based; design: route oral, time 24 hrs, dose 1.23 mg/kg; outline: as §1
[43] = Drug uptake in Sprague-Dawley rat plasma at 0.79 mg/kg, po administered as LKT formulation measured within 1 hrs by UPLC-MS/MS analysis; type: ADME, organism-based; outline: as §1
[44] = Drug uptake in Sprague-Dawley rat plasma at 1.23 mg/kg, po administered as OPMS liquid formulation measured within 1 hrs by UPLC-MS/MS analysis; type: ADME, organism-based; outline: as §1

CC[C@@H]1CN2CC[C@@]3(O)C(=Nc4cccc(OC)c43)[C@@H]2C[C@@H]1/C(=C\OC)C(=O)OC
AUC(0-t) at 24 h [1]: 41 ng·h/mL
Cmax [2]: 4 ng/mL
Tmax [3]: 3.1 h
AUC(0-t) at 24 h [4]: 17.4 ng·h/mL
Cmax [5]: 4.3 ng/mL
Tmax [6]: 0.9 h
Drug recovery [7]: > 90%
Drug recovery [8]: > 80%

CC[C@@H]1CN2CC[C@]3(C(=O)Nc4ccccc43)[C@@H]2C[C@@H]1/C(=C\OC)C(=O)OC [CORYNOXINE B]
Drug recovery [7]: > 90%
Drug recovery [8]: > 80%

CC[C@@H]1CN2CCc3c([nH]c4cccc(OC)c34)[C@@H]2C[C@@H]1/C(=C\OC)C(=O)OC
AUC(0-t) at 24 h [9]: 480 ng·h/mL
Tmax [10]: 3.1 h
Cmax [11]: 112 ng/mL
AUC(0-t) at 24 h [12]: 1310 ng·h/mL
AUC/dose [13]: 136.1 kg·ng·h/mL/mg
Cmax/dose [14]: 11.7 kg·ng/mL/mg
Tmax [15]: 1.3 h
Cmax [16]: 63.8 ng/mL
Cmax/dose [17]: 11.1 kg·ng/mL/mg
AUC/dose [18]: 83.7 kg·ng·h/mL/mg
Ki (Cytochrome P450 2D6): 1100 nM
Cmax/dose [19]: 46.5 ng/mL
AUC/dose [20]: 213.1 kg·ng·h/mL/mg
Drug recovery [7]: > 90%
Drug recovery [8]: > 80%
Drug metabolism [21]: 3.4%
Drug metabolism [22]: 3.1%

CC[C@@H]1CN2CC[C@@]3(C(=O)Nc4cccc(O)c43)[C@H]2C[C@@H]1/C(=C\OC)C(=O)OC
Drug recovery [7]: > 90%
Drug recovery [8]: > 80%

CC[C@@H]1CN2CC[C@@]3(C(=O)Nc4ccccc43)[C@@H]2C[C@@H]1/C(=C\OC)C(=O)OC [CORYNOXINE]
Drug recovery [7]: > 90%
Drug recovery [8]: > 80%

C=C[C@H]1CN2CCc3c([nH]c4cccc(OC)c34)[C@@H]2C[C@@H]1/C(=C\OC)C(=O)OC
Tmax [23]: 0.167 h
Cmax [24]: 5.3 ng/mL
Tmax [25]: 5 min
Cmax [26]: 2 ng/mL
concentration at 1 h [27]: < 1 ng/mL
concentration at 1 h [28]: < 1 ng/mL
Drug recovery [7]: > 90%
Drug recovery [8]: > 80%

CC[C@@H]1CN2CCc3c([nH]c4cccc(OC)c34)[C@H]2C[C@@H]1/C(=C\OC)C(=O)OC
Tmax [29]: 1.8 h
Cmax [30]: 21.1 ng/mL
AUC(0-t) at 24 h [31]: 107 ng·h/mL
Cmax/dose [32]: 10.4 kg·ng/mL/mg
AUC/dose [33]: 52.9 kg·ng·h/mL/mg
Tmax [34]: 3.2 h
Cmax [35]: 23.8 ng/mL
AUC(0-t) at 24 h [36]: 223 ng·h/mL
Cmax/dose [37]: 10.8 kg·ng/mL/mg
AUC/dose [38]: 101.2 kg·ng·h/mL/mg
Drug recovery [7]: > 90%
Drug recovery [8]: > 80%

CC[C@H]1CN2CCc3c([nH]c4cccc(OC)c34)[C@@H]2C[C@@H]1/C(=C\OC)C(=O)OC
Tmax [39]: 0.167 h
Cmax [40]: 2.9 ng/mL
Tmax [41]: 5 min
Cmax [42]: 2.9 ng/mL
concentration at 1 h [43]: < 1 ng/mL
concentration at 1 h [44]: < 1 ng/mL
Drug recovery [7]: > 90%
Drug recovery [8]: > 80%

COC(=O)C1=CO[C@@H](C)[C@H]2CN3CC[C@]4(C(=O)Nc5ccccc54)[C@@H]3C[C@H]12
Drug recovery [7]: > 90%
Drug recovery [8]: > 80%
